What is called inhibition in vivo is the percentage by which the read-out fell short of the control.

In data set [1] the test system is Rattus norvegicus. Description: Toxicity in Wistar albino rat assessed as induction of haemorrhagic spots up to 3 g/kg, po after 8 hrs. The format is organism-based. To be noted: in vivo, 3000 mg/kg. In short, it runs like this: (§1)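 Acute toxicity: albino rats of either sex in groups of six, oral doses from 100 up to 3000 mg kg^-1. Rats observed continuously for 8 h for changes in motor activity, ataxia, tremors, convulsions, sedation and lacrimation. Ulceration and haemorrhagic spots also inspected.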

The subject of data set [2] is Rattus norvegicus. Kind of data set: Antiinflammatory activity in Wistar albino rat assessed as inhibition of carrageenan-induced paw oedema at 100 mg/kg, po measured 1 hr after carrageenan challenge. Type of data set: functional. Put shortly:
(§2)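 Albino rats, 6 per group, dosed orally at 100 mg kg^-1; ibuprofen 100 mg kg^-1 as standard. One hour after dosing, 0.1 ml of 1% carrageenan with 2% gum acacia in normal saline injected subplantar into the right hind paw. Paw volume measured by plethysmometer; % inhibition versus control calculated. One-way ANOVA with Dunnett's t test.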
A general note: The carrageenan paw model is a standard test of acute inflammation.

For data set [3], the system named is Rattus norvegicus. Kind of data set: Analgesic activity in Wistar albino rat […] assessed as reaction time for tail withdrawal at 100 mg/kg, po after 300 mins by tail flick method. Type of data set: functional. Put shortly: (§3)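 Rat tail-flick test: latency for the rat to withdraw its tail from hot water at 55 ± 0.5 °C. Drugs given orally. Reaction time in seconds read at 60, 90, 120 and 300 min after dosing. Treated animals compared with control and with a nimesulide standard. Wistar albino rats, 150-200 g, either sex; food withdrawn 12 h before and during testing.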
On the technique in general: In hot-plate and tail-flick tests a longer latency is read as antinociception.

Data set [4] relates to Rattus norvegicus. Kind of data set: Antiinflammatory activity in Wistar albino rat assessed as inhibition of carrageenan-induced paw oedema at 100 mg/kg, po measured 5 hrs after carrageenan challenge. The format is functional. Put shortly:
as §2

For data set [5], the system named is Rattus norvegicus. Kind of data set: Toxicity in Wistar albino rat assessed as induction of gastric ulceration up to 3 g/kg, po after 8 hrs. Type of data set: organism-based, Stomach. To be noted: in vivo, 3000 mg/kg. Put shortly:
as §1

Data set [6] concerns Rattus norvegicus. Kind of data set: Analgesic activity in Wistar albino rat […] assessed as reaction time for tail withdrawal at 100 mg/kg, po after 120 mins by tail flick method. The format is functional. In short, it runs like this: as §3
Data set [7] relates to Rattus norvegicus. Description: Toxicity in Wistar albino rat assessed as effect on motor activity up to 3 g/kg, po after 8 hrs. The format is organism-based. To be noted: in vivo, 3000 mg/kg. In short, it runs like this:
as §1

Data set [8] concerns Rattus norvegicus. Description: Antiinflammatory activity in Wistar albino rat assessed as inhibition of carrageenan-induced paw oedema at 100 mg/kg, po measured 3 hrs after carrageenan challenge. Type of data set: functional. Put shortly: as §2
In data set [9] the test system is Rattus norvegicus. Kind of data set: Analgesic activity in Wistar albino rat […] assessed as reaction time for tail withdrawal at 100 mg/kg, po after 60 mins by tail flick method. Type of data set: functional. Put shortly:
as §3

In data set [10] the test system is Rattus norvegicus. Description: Toxicity in Wistar albino rat assessed as induction of convulsions and tremors up to 3 g/kg, po after 8 hrs. To be noted: in vivo, 3000 mg/kg. Type of data set: organism-based. In short, it runs like this: as §1
Data set [11] has as its system Rattus norvegicus. Kind of data set: Antiinflammatory activity in Wistar albino rat assessed as inhibition of carrageenan-induced paw oedema at 100 mg/kg, po measured 4 hrs after carrageenan challenge. Type of data set: functional. Put shortly: as §2
In data set [12] the test system is Rattus norvegicus. Kind of data set: Analgesic activity in Wistar albino rat […] assessed as increase in reaction time for tail withdrawal at 100 mg/kg, po after 300 mins by tail flick method. Type of data set: functional. In short, it runs like this: as §3
Data set [13] relates to Rattus norvegicus. Description: Analgesic activity in Wistar albino rat […] assessed as increase in reaction time for tail withdrawal at 100 mg/kg, po after 180 mins by tail flick method. The format is functional.
Data set [14] has as its system Rattus norvegicus. Kind of data set: Analgesic activity in Wistar albino rat […] assessed as reaction time for tail withdrawal at 100 mg/kg, po after 180 mins by tail flick method. The format is functional.
Data set [15] has as its system Rattus norvegicus. Kind of data set: Toxicity in Wistar albino rat assessed as mortality up to 3 g/kg, po after 24 hrs. Type of data set: organism-based. The following applies: in vivo, 3000 mg/kg. Put shortly: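 Albino rats of either sex, six per group, dosed orally from 100 up to 3000 mg kg^-1 body weight. Animals were watched continuously for 8 h for signs of acute toxicity such as altered motor activity, ataxia, tremors, convulsions, sedation and lacrimation, and were checked for mortality over a 24 h period. Food was withheld for 12 h before dosing.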

In data set [16] the test system is Rattus norvegicus. Description: Antiinflammatory activity in Wistar albino rat assessed as inhibition of carrageenan-induced paw oedema at 100 mg/kg, po measured 2 hrs after carrageenan challenge. The format is functional. Put shortly: as §2
The subject of data set [17] is Rattus norvegicus. Description: Toxicity in Wistar albino rat assessed as induction of sedation up to 3 g/kg, po after 8 hrs. To be noted: in vivo, 3000 mg/kg. Type of data set: organism-based. In short, it runs like this:
as §1

For data set [18], the system named is Rattus norvegicus. Kind of data set: Antiinflammatory activity in Wistar albino rat assessed as inhibition of carrageenan-induced paw oedema at 100 mg/kg, po measured 0.5 hrs after carrageenan challenge. The format is functional. In short, it runs like this:
as §2

For data set [19], the system named is Rattus norvegicus. Kind of data set: Analgesic activity in Wistar albino rat […] assessed as reaction time for tail withdrawal at 100 mg/kg, po after 30 mins by tail flick method. Type of data set: functional.

For `Cc1ccc2c(Cc3nn4cc(-c5ccc(Cl)cc5)nc4s3)coc2c1`, the Activity result is recorded as “Non-toxic” with Rattus norvegicus [1]; 7.95 s in the data set on Rattus norvegicus [3]; “Non-toxic” in the data set with Rattus norvegicus [5]; 8.75 s with Rattus norvegicus [6]; “Non-toxic” in the data set on Rattus norvegicus [7]; 4.033 s with Rattus norvegicus [9]. The Activity result with Rattus norvegicus [10] is given as “Non-toxic”; in the data set with Rattus norvegicus [12], 196.31%; in the data set on Rattus norvegicus [13], 259.03%; in the data set with Rattus norvegicus [14], 9.633 s; with Rattus norvegicus [15] it was “Non-toxic”; with Rattus norvegicus [17], “Non-toxic”. Further, the Activity in the data set with Rattus norvegicus [19] was found to be 3.483 s. Besides, the inhibition in vivo at 100 mg/kg in the data set with Rattus norvegicus [2] stood at 13.4%; in the data set with Rattus norvegicus [4], 58.1%; with Rattus norvegicus [8] it was 51.7%; with Rattus norvegicus [11], 55.9%; with Rattus norvegicus [16] it was 42.1%; with Rattus norvegicus [18], 8.38%.

Turning to `Cc1ccc2c(Cc3nn4cc(-c5ccc([N+](=O)[O-])cc5)nc4s3)coc2c1`, the Activity entry is reported as “Non-toxic” in the data set with Rattus norvegicus [1]; 8.35 s with Rattus norvegicus [3]; “Non-toxic” in the data set with Rattus norvegicus [5]; 9.567 s in the data set on Rattus norvegicus [6]; “Non-toxic” in the data set with Rattus norvegicus [7]; 7.4 s in the data set with Rattus norvegicus [9]. The Activity entry in the data set on Rattus norvegicus [10] is on record as “Non-toxic”; in the data set on Rattus norvegicus [12], 211.21%; with Rattus norvegicus [13], 268.98%; in the data set on Rattus norvegicus [14], 9.9 s; in the data set with Rattus norvegicus [15] it was “Non-toxic”; in the data set with Rattus norvegicus [17] it was “Non-toxic”. For the same compound, the Activity with Rattus norvegicus [19] is recorded as 4.65 s. For the same compound, the inhibition in vivo at 100 mg/kg with Rattus norvegicus [2] turned out to be 13.4%; in the data set with Rattus norvegicus [4], 49.8%; in the data set on Rattus norvegicus [8], 40.9%; in the data set on Rattus norvegicus [11], 45.7%; in the data set with Rattus norvegicus [16], 24.3%; in the data set with Rattus norvegicus [18], 0%.

With `Cc1ccc2c(Cc3nn4cc(-c5ccc(Br)cc5)nc4s3)coc2c1`, the Activity result was “Non-toxic” in the data set on Rattus norvegicus [1]; 2.683 s in the data set on Rattus norvegicus [3]; “Non-toxic” in the data set with Rattus norvegicus [5]; 2.583 s in the data set with Rattus norvegicus [6]; “Non-toxic” with Rattus norvegicus [7]; 2.667 s in the data set on Rattus norvegicus [9]. Further, the Activity entry in the data set on Rattus norvegicus [10] is reported as “Non-toxic”; in the data set on Rattus norvegicus [12] it was 0%; in the data set with Rattus norvegicus [13], 0.633%; in the data set on Rattus norvegicus [14], 2.7 s; in the data set on Rattus norvegicus [15], “Non-toxic”; with Rattus norvegicus [17], “Non-toxic”. The Activity with Rattus norvegicus [19] came out at 2.65 s. For the same compound, the inhibition in vivo at 100 mg/kg with Rattus norvegicus [2] turned out to be 10.3%; in the data set on Rattus norvegicus [4], 22.5%; with Rattus norvegicus [8], 10.8%; in the data set with Rattus norvegicus [11], 11.1%; with Rattus norvegicus [16], 12%; in the data set on Rattus norvegicus [18] it was 6%.

On to `CC(C)Cc1ccc(C(C)C(=O)O)cc1` (stereo not given) [IBUPROFEN], for which the inhibition in vivo at 100 mg/kg in the data set on Rattus norvegicus [2] stood at 42.3%; in the data set with Rattus norvegicus [4], 72.9%; with Rattus norvegicus [8], 60%; with Rattus norvegicus [11] it was 66.1%; in the data set on Rattus norvegicus [16], 42.9%; with Rattus norvegicus [18] it was 42.1%.

On to `CS(=O)(=O)Nc1ccc([N+](=O)[O-])cc1Oc1ccccc1` [NIMESULIDE], for which the Activity in the data set with Rattus norvegicus [3] stood at 8.55 s; in the data set on Rattus norvegicus [6], 8.65 s; in the data set with Rattus norvegicus [9] it was 7.683 s; with Rattus norvegicus [12] it was 218.67%; with Rattus norvegicus [13], 260.9%; with Rattus norvegicus [14] it was 9.683 s. Further, the Activity in the data set with Rattus norvegicus [19] is given as 5.1 s.

For the origin of these results see ChEMBL document CHEMBL1140193, “Synthesis and anti-inflammatory evaluation of methylene bridged benzofuranyl imidazo[2,1-b][1,3,4]thiadiazoles” (Eur J Med Chem, 2008).
